In ChEMBL document CHEMBL3124904, “Second-generation derivatives of the eukaryotic translation initiation inhibitor pateamine A targeting eIF4A as potential anticancer agents” (Bioorg Med Chem, 2014):
Active and inactive are the calls of the source. The calls are words filed in the database; no cut-off is given here.

Legend:
SK-MEL-2 [1] = test: Antiproliferative activity against human SK-MEL-2 cells after 72 hrs by MTT assay in presence of 10% FBS; type: functional, cell-based; conditions: SK-MEL-2, 72 h
In short: (§1)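 HeLa and SK-MEL2 grown in DMEM, Jurkat in RPMI 1640, each with 10% FBS and penicillin-streptomycin, at 37 °C and 5% CO2. Adherent cells seeded at 2000/well and left to recover overnight; Jurkat seeded at 5000/well with no recovery. Compound added in DMSO (0.1% final), then 72 h incubation and MTT readout.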

[2] = target: T1, DNA polymerase subunit gamma-1 (Homo sapiens, UniProt P54098); test: Inhibition of DNA polymerase-gamma (unknown origin) assessed as incorporation of Br(d)UTP by colorimetric analysis
T1 sequence (P54098 whole entry): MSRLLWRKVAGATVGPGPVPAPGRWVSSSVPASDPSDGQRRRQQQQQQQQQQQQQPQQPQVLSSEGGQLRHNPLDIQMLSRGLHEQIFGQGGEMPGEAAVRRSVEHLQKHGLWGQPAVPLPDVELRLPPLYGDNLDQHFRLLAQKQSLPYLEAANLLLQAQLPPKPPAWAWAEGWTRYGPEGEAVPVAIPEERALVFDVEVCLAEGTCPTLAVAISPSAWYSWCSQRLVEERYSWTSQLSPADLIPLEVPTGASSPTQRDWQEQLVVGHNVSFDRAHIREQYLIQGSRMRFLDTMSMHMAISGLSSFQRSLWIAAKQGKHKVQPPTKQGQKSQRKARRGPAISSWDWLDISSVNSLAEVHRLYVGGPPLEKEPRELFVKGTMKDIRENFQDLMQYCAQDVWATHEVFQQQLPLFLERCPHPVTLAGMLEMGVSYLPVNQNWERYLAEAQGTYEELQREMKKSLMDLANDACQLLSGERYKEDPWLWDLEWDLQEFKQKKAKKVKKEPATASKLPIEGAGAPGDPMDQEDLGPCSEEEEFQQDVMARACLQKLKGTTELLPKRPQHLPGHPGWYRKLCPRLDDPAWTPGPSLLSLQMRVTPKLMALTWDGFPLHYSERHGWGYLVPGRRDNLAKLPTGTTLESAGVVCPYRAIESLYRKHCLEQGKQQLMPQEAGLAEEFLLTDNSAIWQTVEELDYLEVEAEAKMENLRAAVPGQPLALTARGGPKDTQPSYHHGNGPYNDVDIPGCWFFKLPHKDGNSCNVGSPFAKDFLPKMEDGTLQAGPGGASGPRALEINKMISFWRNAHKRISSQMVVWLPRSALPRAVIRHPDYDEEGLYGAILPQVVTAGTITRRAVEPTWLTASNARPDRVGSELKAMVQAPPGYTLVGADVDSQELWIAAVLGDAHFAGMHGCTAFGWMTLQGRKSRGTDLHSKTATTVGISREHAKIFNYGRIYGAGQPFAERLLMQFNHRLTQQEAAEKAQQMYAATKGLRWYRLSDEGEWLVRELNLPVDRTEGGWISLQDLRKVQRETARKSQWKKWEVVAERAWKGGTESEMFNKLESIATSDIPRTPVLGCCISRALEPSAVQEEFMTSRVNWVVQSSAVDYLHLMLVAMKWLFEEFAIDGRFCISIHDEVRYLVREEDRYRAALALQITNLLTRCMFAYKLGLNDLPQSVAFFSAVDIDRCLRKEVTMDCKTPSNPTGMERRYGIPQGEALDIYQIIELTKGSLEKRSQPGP

HeLa = test: Antiproliferative activity against human HeLa cells after 72 hrs by MTT assay; type: functional, cell-based; in short: as §1
Oryctolagus cuniculus = species on record: Oryctolagus cuniculus; test: Inhibition of cap-independent HCV-IRES-induced translation in rabbit reticulocyte lysate at 500 nM after 1.5 hrs by luciferase reporter gene assay; type: functional
In short: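 Capped bicistronic reporter mRNA: cap-dependent firefly luciferase first cistron, HCV IRES-driven Renilla second cistron. Transcribed in vitro with SP6 from the BamHI-linearised plasmid. 200 ng RNA translated in rabbit reticulocyte lysate with 70 mM KCl, 2 mM DTT, RNasin and compound in DMSO (5% v/v final), 30 °C for 1.5 h. Dual luciferase readout. Duplicates, 4 independent assays, mean IC50 by curve fit.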

[3] = Antiproliferative activity against BAEC assessed as DNA synthesis level after 24 hrs by thymidine incorporation assay; conditions: Bos taurus
In short: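 Cells kept at 37 °C, 5% CO2 with penicillin-streptomycin and 10% FBS. Adherent lines seeded at 2000 cells/well and left to recover overnight; Jurkat seeded at 5000 cells/well with no recovery period. Compound added in DMSO (0.1% final, vehicle-only control) at 0.001–100 nM over 10 wells. DNA synthesis read out after 24 h. Mean IC50 from at least 3 independent assays.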

SK-MEL-2 [4] = test: Antiproliferative activity against human SK-MEL-2 cells after 72 hrs by MTT assay in presence of 5% FBS; type: functional, cell-based; conditions: SK-MEL-2, 72 h
In short: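 SK-MEL2 grown with reduced serum (5% FBS) to slow proliferation. Compounds added in DMSO (0.1% final), followed by a 72 h MTT proliferation assay.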

[5] = Selectivity ratio of IC50 for MEF to IC50 for human Jurkat T cells; type: cell-based; conditions: mouse (MEF) and human (Jurkat T cells), read-out: Ratio IC50
[6] = Half life in RPMI media at 1 uM by HPLC analysis; type: physicochemical
In short: (§2)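 Compound added from DMSO stock to pre-heated RPMI 1640 (1.8 mL) plus 0.2 mL human AB male serum or FBS, or to 2 mL RPMI alone, at final 1 or 10 μM. Samples analysed by HPLC at pH 9.5 (formic acid/ammonia in acetonitrile/water), with conversion taken from the substrate/internal standard peak ratio. Run in triplicate; half-lives ± SD.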

[7] = Half life in RPMI media at 10 uM by HPLC analysis in presence of human blood serum; type: ADME; in short: as §2
MEF = test: Antiproliferative activity against MEF after 72 hrs by MTT assay; type: cell-based; conditions: Mus musculus

## CC(/C=C/C(C)=C/[C@@H]1Cc2nc(cs2)CCCCC(=O)O[C@@H](C)C/C(C)=C/C=C\C(=O)O1)=C\CN(C)C
SK-MEL-2 [1]
  IC50: 13 nM
[2]
  IC50: 3000 nM
HeLa
  IC50: 9.8 nM
Oryctolagus cuniculus
  inhibition: inactive
[3]
  IC50: 1.97 nM
SK-MEL-2 [4]
  IC50: 30 nM
[5]
  selectivity ratio: 5
[6]
  t1/2: 5.11 h
[7]
  t1/2: 13 h
MEF
  IC50: > 50 nM
